In ChEMBL document CHEMBL3526048, “In vitro metabolism of rivoglitazone, a novel peroxisome proliferator-activated receptor γ agonist, in rat, monkey, and human liver microsomes and freshly isolated hepatocytes” (Drug Metab Dispos, 2011) one finds Drug metabolism data, which are given here for 1 molecule.

SMILES strings stand for the structures.

Holding throughout (format): ADME
Series [1] concerns the target Cytochrome P450 2C9 (Homo sapiens, UniProt P11712). Kind of series: Activity of human CYP2C9 expressed in microsomes isolated from baculovirus infected insect cell assessed as enzyme-mediated 5-(4-((6-hydroxy-1-methyl-1H-benzo[d]imidazol-2-yl)methoxy)benzyl)thiazolidine-2,4-dione formation at 20 uM after 2 hrs by radio-HPLC/LC-MS/MS analysis in presence of NADPH-generating system and NADPH-generating system/SAM.

The target in series [2] is T1, UDP-glucuronosyltransferase 1A1 (Homo sapiens, UniProt P22309).
T1 sequence (P22309 whole entry): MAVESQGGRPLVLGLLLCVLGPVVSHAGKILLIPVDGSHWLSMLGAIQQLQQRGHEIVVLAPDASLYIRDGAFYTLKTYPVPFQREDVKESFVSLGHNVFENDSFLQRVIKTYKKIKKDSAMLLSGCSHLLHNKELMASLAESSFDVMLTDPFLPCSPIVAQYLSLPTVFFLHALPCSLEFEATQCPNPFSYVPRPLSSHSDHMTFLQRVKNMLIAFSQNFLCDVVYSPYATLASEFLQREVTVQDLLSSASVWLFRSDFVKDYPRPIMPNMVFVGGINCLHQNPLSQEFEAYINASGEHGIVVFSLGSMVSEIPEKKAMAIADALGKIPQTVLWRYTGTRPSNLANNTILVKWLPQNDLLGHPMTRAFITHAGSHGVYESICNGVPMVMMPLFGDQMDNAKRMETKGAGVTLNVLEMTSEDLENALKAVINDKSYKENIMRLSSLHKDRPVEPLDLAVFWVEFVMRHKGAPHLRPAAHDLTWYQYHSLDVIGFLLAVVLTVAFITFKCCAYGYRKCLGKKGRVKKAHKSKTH
Kind of series: Activity of human UGT1A1 expressed in microsomes isolated from baculovirus infected insect cell assessed as enzyme-mediated (2S,3S,4S,5R,6R)-3,4,5-trihydroxy-6-(5-(4-((6-methoxy-1-methyl-1H-benzo[d]imidazol-2-yl)methoxy)benzyl)-2,4-dioxothiazolidin-3-yl)tetrahydro-2H-pyran-2-carboxylic acid formation at 20 uM after 4 hrs by radio-HPLC/LC-MS/MS analysis in presence of UDPGA. The gist of the method: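 Alamethicin (50 μg/mg protein, 15 min on ice) pretreated expressed human UGT microsomes (1 mg/ml protein) from baculovirus-infected insect cells. Incubation with [¹⁴C]rivoglitazone (20 μM) in 100 mM Tris-HCl (pH 7.5) with 10 mM MgCl₂, started by 5 mM UDPGA, 4 h at 37°C with shaking. UGT insect-cell control supersomes were run alongside. Acetonitrile stop, concentrated supernatant analysed by radio-HPLC, LC-MS and LC-MS/MS.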

The target of series [3] is T2, UDP-glucuronosyltransferase 1A9 (Homo sapiens, UniProt O60656).
T2 sequence (O60656 whole entry): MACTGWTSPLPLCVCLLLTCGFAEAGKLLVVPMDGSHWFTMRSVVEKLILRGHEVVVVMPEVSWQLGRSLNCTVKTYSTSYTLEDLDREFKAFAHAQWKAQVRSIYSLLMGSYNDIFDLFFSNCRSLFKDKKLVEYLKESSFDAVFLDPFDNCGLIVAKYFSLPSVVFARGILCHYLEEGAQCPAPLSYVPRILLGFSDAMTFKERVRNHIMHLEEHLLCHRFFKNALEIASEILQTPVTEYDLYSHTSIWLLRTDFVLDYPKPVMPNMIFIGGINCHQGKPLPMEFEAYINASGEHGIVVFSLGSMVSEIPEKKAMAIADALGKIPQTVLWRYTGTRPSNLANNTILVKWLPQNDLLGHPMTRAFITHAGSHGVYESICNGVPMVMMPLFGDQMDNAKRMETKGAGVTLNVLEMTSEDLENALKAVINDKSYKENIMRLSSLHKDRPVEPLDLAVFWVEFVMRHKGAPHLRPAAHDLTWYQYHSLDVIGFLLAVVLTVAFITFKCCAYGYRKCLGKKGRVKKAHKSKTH
Kind of series: Activity of human UGT1A9 expressed in microsomes isolated from baculovirus infected insect cell assessed as enzyme-mediated (2S,3S,4S,5R,6R)-6-((1-carboxy-2-(4-((6-methoxy-1-methyl-1H-benzo[d]imidazol-2-yl)methoxy)phenyl)ethylthio)carbonylamino)-3,4,5-trihydroxytetrahydro-2H-pyran-2-carboxylic acid formation at 20 uM after 4 hrs by radio-HPLC/LC-MS/MS analysis in presence of UDPGA.

Series [4] concerns the target T3, Cytochrome P450 2C8 (Homo sapiens, UniProt P10632).
T3 sequence (P10632 whole entry): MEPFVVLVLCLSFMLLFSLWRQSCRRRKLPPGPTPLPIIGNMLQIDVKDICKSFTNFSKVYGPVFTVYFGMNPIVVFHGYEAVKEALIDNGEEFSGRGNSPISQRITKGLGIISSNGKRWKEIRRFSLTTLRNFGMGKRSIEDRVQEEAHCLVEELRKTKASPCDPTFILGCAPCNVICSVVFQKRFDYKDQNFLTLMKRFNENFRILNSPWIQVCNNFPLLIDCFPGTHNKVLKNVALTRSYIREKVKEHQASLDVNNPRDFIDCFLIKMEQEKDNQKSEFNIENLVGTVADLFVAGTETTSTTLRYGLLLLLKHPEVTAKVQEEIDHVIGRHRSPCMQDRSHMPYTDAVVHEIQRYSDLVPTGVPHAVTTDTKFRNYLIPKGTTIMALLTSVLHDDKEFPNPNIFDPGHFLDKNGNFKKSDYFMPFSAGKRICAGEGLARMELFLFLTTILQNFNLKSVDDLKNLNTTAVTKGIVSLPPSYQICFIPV
Kind of series: Activity of human CYP2C8 expressed in microsomes isolated from baculovirus infected insect cell assessed as enzyme-mediated 5-hydroxy-5-(4-((6-methoxy-1-methyl-1H-benzo[d]imidazol-2-yl)methoxy)benzyl)thiazolidine-2,4-dione formation at 20 uM after 2 hrs by radio-HPLC/LC-MS/MS analysis in presence of NADPH-generating system and NADPH-generating system/SAM. The procedure, abridged:
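Baculovirus/insect-cell microsomes expressing single human CYPs, 1 mg/ml protein, with 50 mM potassium phosphate (pH 7.4) or 100 mM Tris-HCl (pH 7.5). NADPH-generating system: 2 mM NADP⁺, 20 mM glucose 6-phosphate, 2 units/ml G6PDH, 10 mM MgCl₂. [¹⁴C]rivoglitazone at 20 μM, 2 h at 37°C with shaking. Control used insect-cell control supersomes. Stopped with acetonitrile; supernatant concentrated under nitrogen; metabolites analysed by radio-HPLC, LC-MS and LC-MS/MS.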

Chain of Cytochrome P450 2C9 (P11712 whole entry): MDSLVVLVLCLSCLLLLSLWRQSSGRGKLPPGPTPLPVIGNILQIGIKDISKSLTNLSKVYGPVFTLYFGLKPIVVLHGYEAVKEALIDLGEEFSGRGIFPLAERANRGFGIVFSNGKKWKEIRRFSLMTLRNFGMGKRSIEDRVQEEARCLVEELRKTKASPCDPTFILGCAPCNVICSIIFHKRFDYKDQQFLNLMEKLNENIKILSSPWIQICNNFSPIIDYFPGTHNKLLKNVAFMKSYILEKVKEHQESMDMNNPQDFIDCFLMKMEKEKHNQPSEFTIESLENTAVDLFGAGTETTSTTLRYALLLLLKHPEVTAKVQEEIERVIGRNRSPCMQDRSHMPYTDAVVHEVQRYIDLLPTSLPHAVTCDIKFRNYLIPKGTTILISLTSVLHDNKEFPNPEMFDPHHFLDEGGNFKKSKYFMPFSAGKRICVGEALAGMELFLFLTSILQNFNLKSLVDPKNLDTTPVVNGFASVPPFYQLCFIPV

Regarding `COc1ccc2nc(COc3ccc(C[14CH]4SC(=O)NC4=O)cc3)n(C)c2c1.Cl` (racemic), the Drug metabolism result in series [1] is on record as “metabolite_detected”; in series [2], “metabolite_not_detected”; in series [3], “metabolite_not_detected”; in series [4] it was “metabolite_detected”.
